Screening data from PubChem.
RAM network inh = inhibitors of the yeast RAM network; inhibition, % at 50 µM; hit rate 1.8% among 190,000; S. cerevisiae dse1pr::URA3 reporter, 5-FOA growth OD615, 2 d; analog-sensitive cbk1-as2 kinase mutant strain;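 active means inhibition above a set limit, 3 SD over mean compound inhibition, cut at about 8.4% in these data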;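 further: inhibition rescues growth on 5-FOA so higher OD means more RAM inhibition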
Yeast growth inh = reduces growth of yeast BB579 in restrictive medium; AID 804; hit rate 0.51% among 140,000; inhibition, % at 10 µM; S. cerevisiae BB579 growth, OD615, 48 h;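 active means inhibition above a set limit, 3 SD over the mean compound inhibition, cut at about 44% in these data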
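Test system: S. cerevisiae DeaD strain BB579 yeast; Medium: restrictive CSMM-D medium; Compound: one dose, 10 µM compound with 0.25% DMSO; Incubation: 4 h cell preincubation, 48 h compound exposure, 30 °C humidified; Signal: OD at 615 nm; Benchmarks: amphotericin B at 10 µg/mL as positive control.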
sdo1 growth = restores growth of sdo1-depleted yeast; S. cerevisiae sdo1-depleted JHY4D growth rescue, OD600 30 h; stronger effect = higher value; pdr5 snq2 efflux-pump mutant strain; z-score at 10 µM; hit rate 0.21% among 140,000;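 active means z-score above 3 at both the 24 hr and the 30 hr optical density reads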
Yeast life ext = yeast lifespan extension; S. cerevisiae growth with nicotinamide, OD615; deaD strain in restrictive glucose medium; inhibition of the nicotinamide effect, % at 10 µM; hit rate 0.68% among 130,000; AID 775;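 active means inhibition above a set limit, placed 3 SD over the median of all compounds, cut at about 26% in these data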
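Test system – modified budding yeast, DeaD strain · Compound – single dose 10 µM compound, 0.25% DMSO · Times – culture preincubation 4 h, compound exposure 48 h, both 30 °C · Detection – optical density (absorbance) at 615 nm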
Hits are given with their value; – = inactive; · = no result shown. Sampled rows, rich in hits. Any-hit rate of the full collection: about 2.7%.

SMILES	RAM network inh	Yeast growth inh	sdo1 growth	Yeast life ext
CC(=O)Nc1nc(C)nc(-c2ccccc2)c1C(C)=O	–	–	–	–
Cc1ccccc1Nc1nnc(SCC(=O)Nc2ccccc2[N+](=O)[O-])s1	8.7	–	–	–
C=CCn1c(O)c(N=NC(=O)CNC(=O)c2ccco2)c2ccccc21	–	–	–	–
CC(=O)[C@H]1[C@H](c2cccc(Cl)c2)C(C#N)(C#N)[C@@H]2c3ccccc3C=CN21	–	–	–	45
CC(=O)c1c(C)oc2c1C(=O)c1ccccc1C2=O	–	62.5	–	–
Cc1cccc(CSc2cccc3cccnc23)c1	–	96	–	–
COc1ccc(OC)c(NC(=O)CC2SC(=N)N(c3ccccc3)C2=O)c1 (stereo not drawn)	–	·	·	·
COc1ccc(CC(=O)OCC(=O)Nc2cccc(Br)c2)cc1	–	·	·	·
Cc1cccc(C)c1NC(=O)COC(=O)c1c2c(nc3ccccc13)/C(=C\c1ccc3c(c1)OCO3)CCC2	–	–	–	–
Cc1sc2nc(C3CC3)nc(SCC(=O)N3CCCc4ccccc43)c2c1C	9.2	–	–	–
COCCNC(=O)c1ccc(CS(=O)(=O)c2ccc(C)cc2)o1	–	–	–	–
CCCCC1C(=O)N(c2ccccc2)N(c2ccccc2)C1=O	–	–	–	28
CC1CCCN(c2nc3ccccc3nc2C(C#N)C(=O)OC2CCCCC2)C1 (stereo not drawn)	–	–	–	64
C=CCn1c(=O)[nH]c2cc(C(=O)N3CCN(c4cccc(Cl)c4)CC3)ccc2c1=O	–	–	–	–
C/C(=N\NC(=O)c1ccccc1O)C1C(=O)c2ccccc2C1=O	–	–	–	98
C=CCn1c(C)cc(C(=O)CSc2nnc(Cc3ccccc3)o2)c1C	9.8	–	–	–
Cc1ccc(NC(=O)C2C(C(=O)O)C3C=CC2C32CC2)cc1 (stereo not drawn)	–	–	–	–
Cc1ccc(C2=Nc3ccccc3N=C(C(Cl)Cl)C2)cc1	–	·	·	·
CCCCC(=Nc1ccccc1OC)C1=C(O)CC(c2ccccc2)CC1=O (stereo not drawn)	–	–	–	66.5
COc1ccc2cc3cc(C(=O)Nc4cc(OC)c(OC)c(OC)c4)oc3nc2c1	–	–	–	–
O=C1c2oc3ccccc3c(=O)c2C(c2cccc(O)c2)N1CCCN1CCOCC1 (stereo not drawn)	–	–	–	–
CCn1c(SCC(=O)NC2CCCCC2)nnc1-c1cc2cccc(OC)c2o1	–	–	–	–
COc1ccc(/C=C/C(=O)NCCn2c(C)cc3ccccc32)cc1OC	–	–	–	–
CCC(C)n1c(SCc2ccc([N+](=O)[O-])cc2)nc2ccsc2c1=O (stereo not drawn)	9.6	–	–	–
Cc1c(NC(=O)CSc2nc3c(cnn3-c3ccccc3)c(=O)[nH]2)c(=O)n(-c2ccccc2)n1C	11	–	–	–
SMILES	RAM network inh	Yeast growth inh	sdo1 growth	Yeast life ext
COc1ccc(C2CC(c3ccccc3)=NN2c2ccc(S(N)(=O)=O)cc2)cc1 (stereo not drawn)	9.3	·	·	·
COc1cccc2[nH]c3c(N4CCCC(C)C4)ncnc3c12 (stereo not drawn)	–	–	–	–
CC(C)CNS(=O)(=O)c1ccc(C(=O)Nc2ccc3c(c2)OCCO3)cc1	–	–	–	–
N#Cc1nc(Cc2ccccc2)oc1N1CCN(c2cccc(Cl)c2)CC1	11	–	–	–
Cc1nc2ccc(NC(=S)NCc3ccccc3)cc2nc1C	–	·	·	·
Cc1ccc(NC(=O)C2CCCN2C(=O)Oc2ccccc2)c(C)c1 (stereo not drawn)	–	·	·	·
CCCC(=O)OCC(=O)Nc1ccccc1Sc1ccccc1	–	–	–	–
Cc1cc2nnc(SCC(=O)N3C(C)CCCC3C)n2c(N)n1 (stereo not drawn)	–	–	–	–
COc1cccc(C(=O)Oc2cc(N)n(S(=O)(=O)c3ccc(C)cc3)n2)c1OC	9.1	–	–	67.5
N/C(Cc1ccc(Cl)cc1)=N\OC(=O)c1ccccc1	–	96.3	–	–
C(=C\c1ccccc1)/C=N/Nc1nc2ccccc2[nH]1	–	–	–	–
COc1cc(OC)cc(C(=O)NC(=S)NCc2ccco2)c1	9.5	–	–	–
Cc1ccc([N+](=O)[O-])c2c1C(N1CCCCC1)C(C)(C)O2 (stereo not drawn)	–	·	·	·
COc1cc(/C=N/OCC(=O)NC2CCCCC2)ccc1OCc1ccccc1	–	–	–	–
CC(C)OC(=O)c1c(F)c(F)c(N2CCOCC2)c(F)c1F	–	–	–	44
O=C(O)CCC(NC(=O)C1CCCN1C(=O)OCc1ccccc1)C(=O)O (stereo not drawn)	–	·	·	·
CC(C)CC(=O)Nc1ccc(C(=O)NNC(=S)NC(=O)C2CCCCC2)cc1	8.4	–	–	–
COc1ccc(C2CC(c3ccccc3)=NN2S(=O)(=O)c2ccc(C)cc2)c(OC)c1 (stereo not drawn)	–	–	–	–
COc1ccc(-c2noc(-c3cccc(Cl)c3)n2)cc1OC	9.1	–	–	–
CC(Sc1nc(-c2ccc(F)cc2)cs1)C(=O)Nc1ccc(Cl)cn1 (stereo not drawn)	10.2	–	–	–
NC(=O)c1ccsc1NC(=O)CSc1nc2ccccc2c(=O)n1CCCO	8.9	–	–	–
COC(=O)c1cc2ccsc2n1CC(=O)Nc1cc(C)cc(C)c1	–	–	–	–
COc1cc(C(=O)Nc2cccc(-c3cn4cccnc4n3)c2)cc(OC)c1OC	–	·	·	·
COc1ccc(/C=C/C(=O)c2oc3ccc(F)cc3c2C)cc1	11	–	–	–
Cc1ccc(NC(=O)c2oc3ccc(S(=O)(=O)N4CCOCC4)cc3c2C)c(C)c1	9.4	·	·	·
SMILES	RAM network inh	Yeast growth inh	sdo1 growth	Yeast life ext
Cc1ccc(C(=O)NN(CCC(=O)NC(C)(C)C)C2=NS(=O)(=O)c3ccccc32)cc1	9.6	–	–	–
CCN(c1ccccc1)c1nc2ccsc2c(=O)s1	8.5	–	–	–
CC(C)(C)C1CCC2(CC1)Nc1cccc3cccc(c13)N2	8.9	–	–	–
O=C(CNc1cccc2ccccc12)N/N=C/c1ccc(C(=O)O)cc1	10.5	–	–	–
COc1ccc(C(=O)CSc2nnc(C(CO)NC(=O)c3ccc(OC)cc3)n2C)cc1 (stereo not drawn)	11	–	–	–
Cc1onc(-c2ccccc2Cl)c1C(=O)Nc1cccc(-c2cn3cccnc3n2)c1	9.0	–	–	–
Cc1cc(N2CCOCC2)ccc1/C=C\[N+](=O)[O-]	–	–	–	34
Brc1ccc(C2NCCS2)cc1 (stereo not drawn)	–	·	·	·
CCn1c(=O)c(C(=O)NNS(=O)(=O)c2ccc(C)cc2)c(O)c2ccccc21	–	–	–	31.5
CCC(=O)N1CCN(c2ccc(OC)cc2[N+](=O)[O-])CC1	–	–	–	–
CN1CCN(CC(O)COCCOc2ccc(Br)cc2)CC1 (stereo not drawn)	–	–	–	–
CCOC(=O)C/C(C)=N/NC(=O)Nc1ccccc1	–	–	–	31
COCc1nc2ccccc2n1Cc1ccccc1C	–	·	·	·
Cc1ccccc1C(=O)O/N=C/c1c(N2CCOCC2)n(C)c2ccccc12	–	79.2	–	–
COC(=O)c1ccc(-c2ccco2)n1Cc1nc(-c2ccc(OC)c(OC)c2)oc1C	8.4	–	–	–
CN1/C(=C\C(=S)NC(=O)c2ccc([N+](=O)[O-])cc2)C(C)(C)c2ccccc21	–	–	–	–
CCN(CC)S(=O)(=O)c1ccc(-c2nnc(SCc3nnc(-c4ccc(C)cc4)o3)o2)cc1	–	–	–	–
CCN(CC)c1ccc(/C=C2/C(=O)ON=C2C)cc1	–	–	–	40
